Measured values collected from several papers.
Each line is one published result; the experiments were not run side by side.
Read-out: cell growth or viability

The IC50 of `COc1cc(C(=O)c2nc(-c3cccc4c3CCN4)c[nH]2)cc(OC)c1OC` is reported as 43.4 nM (M14; MTS; 72 h).
With `Cc1[nH]c2ccccc2c1CCNCc1ccc(/C=C/C(=O)NO)cc1` the IC50 was 14.3 nM (MP41; ATP luminescence; 72 h).
`c1ccc(Oc2ccc(Nc3c4c(nc5ccccc35)CCC4)cc2)cc1` gave an IC50 of 40800 nM (RAW264.7; resazurin; 72 h).
For `C[C@H]1[C@H](C)CC[C@]2(C)CC[C@]3(C)C(=CC(=O)[C@@H]4[C@@]5(C)CC[C@@H](O)[C@](C)(C(=O)NCc6cn(-c7ccc(Br)cc7)nn6)[C@@H]5CC[C@]43C)[C@H]12`, the IC50 was 117000 nM (HDF; MTT; 24 h).
With `O=[N+]([O-])c1ccc(Sc2cccc[n+]2[O-])c2nonc12` the IC50 was 2590 nM (MP41; ATP luminescence; 72 h).
For `N/C(=N\O)c1ccc(-c2cc(CNc3cccc4cccnc34)on2)cc1`, the IC50 was 2800 nM (HL-60; MTS; 72 h).
With `O=[N+]([O-])c1ccc(NC(=S)N/N=C/c2cccc3cc4ccccc4nc23)cc1` the IC50 was over 50000 nM (SK-BR-3; MTT; 48 h).
The IC50 of `CO[C@H]1[C@H](O[C@H]([C@H]2O[C@@H](n3ccc(=O)[nH]c3=O)[C@H](O)[C@@H]2O)[C@H](NCCCNC(=O)[C@@H](NC(=O)[C@@H](NC(=O)N[C@H](C(=O)O)C(C)C)[C@@H]2CCN=C(N)N2)[C@@H](OC(=O)CCCCCCCCCCCCN(O)C(=N)N)C(C)C)C(=O)O)O[C@H](CN)[C@H]1O` is reported as 590 nM (SK-BR-3; WST-1).
For `COc1cc(C(=O)c2nc(-c3cccc4[nH]ccc34)c[nH]2)cc2c1OC=CO2`, the IC50 was 7.3 nM (M14; MTS; 72 h).
`CCS(=O)(=O)Nc1ccc(Oc2ccc(F)cc2F)c(-c2cn(C)c(=O)c3[nH]ccc23)c1` gave an IC50 of 99.6 nM (MP41; ATP luminescence; 72 h).
`O=C1C[C@@H](c2ccccc2)Oc2cc(O)cc(O)c21` gave an IC50 of 103000 nM (Vero; MTT; 72 h).
With `N#Cc1ccc(-c2cc(COc3cc(=O)oc4ccccc34)on2)cc1` the IC50 was over 100000 nM (HL-60; MTS; 72 h).
With `COc1ccc(-c2nc(N3CCOCC3)c3sc(CN(C)c4ncc(C(=O)NO)cn4)cc3n2)cn1` the IC50 was 5.96 nM (MP41; ATP luminescence; 72 h).
`CCCNC(=S)N/N=C/c1cccc2cc3ccccc3nc12` has an IC50 of over 50000 nM (SK-BR-3; MTT; 48 h).
For `N#Cc1ccc(-c2cc(CNc3cccc4cccnc34)on2)cc1`, the IC50 was 16500 nM (HL-60; MTS; 72 h).
With `C[C@H]1[C@H](C)CC[C@]2(C)CC[C@]3(C)C(=CC(=O)[C@@H]4[C@@]5(C)CC[C@@H](O)[C@](C)(C(=O)NCc6cn(-c7cccc(Br)c7)nn6)[C@@H]5CC[C@]43C)[C@H]12` the IC50 was 121000 nM (HDF; MTT; 24 h).
`C[C@H]1COCCN1c1nc(N2CCOC[C@@H]2C)c2ccc(-c3cccc(C(=O)NCCOCCOCCOCCONC(=O)c4ccc(F)c(F)c4Nc4ccc(I)cc4F)c3)nc2n1` has an IC50 of 22800 nM (D54; WST-1; 72 h).
For `FC(F)(F)c1cc(OCc2cc(-c3ccc(Cl)cc3Cl)no2)c2ccccc2n1`, the IC50 was over 100000 nM (HL-60; MTS; 72 h).
The IC50 of `COc1cc(C(=O)c2nc(-c3cccc4[nH]ccc34)cs2)cc(OC)c1OC` is reported as 4.5 nM (M14; MTS; 72 h).
The IC50 of `C[C@H]1[C@H](C)CC[C@]2(C)CC[C@]3(C)C(=CC(=O)[C@@H]4[C@@]5(C)CC[C@@H](O)[C@](C)(C(=O)NCc6cn(-c7ccccc7)nn6)[C@@H]5CC[C@]43C)[C@H]12` is reported as 181000 nM (HDF; MTT; 24 h).
With `Cc1ccc(C(C)C)c(OC2=C(Cl)C(=O)c3ccccc3C2=O)c1` the IC50 was over 60 µg/mL (SK-BR-3; MTT; 24 h).
For `CC(=O)N1c2ccc(-c3ccc(C(=O)O)cc3)cc2[C@H](Nc2ccc(Cl)cc2)C[C@@H]1C`, the IC50 was 154 nM (MP41; ATP luminescence; 72 h).
`COc1ccc(Nc2ncnc3c2ncn3Cc2ccc(C(=O)NO)cc2)cc1` gave an IC50 of 1110 nM (U-266; MTT; 72 h).
`Cc1sc2c(c1C)C(c1ccc(Cl)cc1)=N[C@@H](CC(=O)NCCCCNC(=O)COc1cccc3c1C(=O)N(C1CCC(=O)NC1=O)C3=O)c1nnc(C)n1-2` (stereo partly drawn) gave an IC50 of over 10000 nM (SK-BR-3; CCK-8; 72 h).
`COc1cc([C@@H]2c3cc4c(cc3[C@@H](O[C@@H]3O[C@@H]5CO[C@@H](C)O[C@H]5[C@H](O)[C@H]3O)[C@H]3COC(=O)[C@H]23)OCO4)cc(OC)c1O` gave an IC50 of 30 nM (HL-60; MTS; 72 h).
The IC50 of `C[C@H]1[C@H](C)CC[C@]2(C)CC[C@]3(C)C(=CC(=O)[C@@H]4[C@@]5(C)CC[C@@H](O)[C@](C)(C(=O)NCc6cn(-c7ccc(Cl)cc7)nn6)[C@@H]5CC[C@]43C)[C@H]12` is reported as 191000 nM (HDF; MTT; 24 h).
`COc1ccc(NC(=S)N/N=C/c2cccc3cc4ccccc4nc23)cc1` gave an IC50 of over 50000 nM (SK-BR-3; MTT; 48 h).
For `COc1cc(C(=O)c2nc(-c3ccncc3)c[nH]2)cc(OC)c1OC`, the IC50 was over 1000 nM (M14; MTS; 72 h).
For `CC1CCC(C(C)C)C(OC2=C(Cl)C(=O)c3ccccc3C2=O)C1` (stereo not drawn), the IC50 was 4 µg/mL (SK-BR-3; MTT; 24 h).
`COc1cc(C(=O)c2nc(-c3cccc4[nH]ccc34)c(C)[nH]2)cc(OC)c1OC` has an IC50 of 17.2 nM (M14; MTS; 72 h).
With `COc1cccc(NC(=S)N/N=C/c2cccc3cc4ccccc4nc23)c1` the IC50 was over 50000 nM (SK-BR-3; MTT; 48 h).
For `Nc1ccccc1NC(=O)c1ccc(Cn2cnc3c(Nc4ccc(Cl)cc4)ncnc32)cc1`, the IC50 was 330 nM (U-266; MTT; 72 h).
The IC50 of `COc1cc(C(=O)c2nc(-c3cccc4cc[nH]c34)c[nH]2)cc(OC)c1OC` is reported as 27.3 nM (M14; MTS; 72 h).
For `C[C@H]1[C@H](C)CC[C@]2(C)CC[C@]3(C)C(=CC(=O)[C@@H]4[C@@]5(C)CC[C@@H](O)[C@](C)(C(=O)NCc6cn(-c7ccc(F)cc7)nn6)[C@@H]5CC[C@]43C)[C@H]12`, the IC50 was 108000 nM (HDF; MTT; 24 h).
For `COc1cc(C(=O)c2nc(-c3ccc4cc[nH]c4c3)c[nH]2)cc(OC)c1OC`, the IC50 was 14.3 nM (M14; MTS; 72 h).
`O=C(NO)c1ccc(Cn2cnc3c(Nc4cccc([N+](=O)[O-])c4)ncnc32)cc1` gave an IC50 of 310 nM (U-266; MTT; 72 h).
For `COc1nnc2ccc(N3CCC(c4ccc(OCCN5CCN(C)C(=O)[C@H]5C)cc4)CC3)nn12`, the IC50 was 90.4 nM (MP41; ATP luminescence; 72 h).
With `O=C(NO)c1ccc(Cn2cnc3c(Nc4ccc(F)c(Cl)c4)ncnc32)cc1` the IC50 was 1460 nM (U-266; MTT; 72 h).
The IC50 of `C/C(=N/NC(=O)c1cn(-c2ccccc2)nc1-c1ccc(C)cc1)c1c(O)cc(C)oc1=O` is reported as 216000 nM (Vero; MTT; 48 h).
